Test results reported in ChEMBL document CHEMBL3593176, “Design and biological evaluation of novel 4-(2-fluorophenoxy)quinoline derivatives bearing an imidazolone moiety as c-Met kinase inhibitors” (Bioorg Med Chem, 2015).

Experiments:
cells [1] = details: Homo sapiens, NCI-H460, 72 h
A549 = assay: cells; details: Homo sapiens, A549, 72 h
cells [2] = details: Homo sapiens, MKN-45, 72 h
HT-29 = assay: cells; details: Homo sapiens, HT-29, 72 h
[3] = molecular target: Epidermal growth factor receptor (Homo sapiens, UniProt P00533); assay: Inhibition of EGFR (unknown origin) using poly (Glu, Tyr) 4:1 as substrate after 30 mins by HTRF assay
Outline: (§1)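 Purified tyrosine kinase with poly(Glu,Tyr) 4:1 substrate (20 µg/mL) and ATP (10 mM solution) in 50 mM HEPES pH 7.0 buffer containing DTT, MgCl₂, MnCl₂, 0.1% NaN₃; compounds at various concentrations in 1% DMSO. Inhibition normalised to enzyme-free and uninhibited controls; IC50 from inhibition curves.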

[4] = molecular target: Mast/stem cell growth factor receptor Kit (Homo sapiens, UniProt P10721); assay: Inhibition of c-Kit (unknown origin) using poly (Glu, Tyr) 4:1 as substrate after 30 mins by HTRF assay
Outline: as §1

[5] = molecular target: Hepatocyte growth factor receptor (Homo sapiens, UniProt P08581); assay: Inhibition of c-Met (unknown origin) using poly (Glu, Tyr) 4:1 as substrate after 30 mins by HTRF assay
[6] = molecular target: T1, Receptor-type tyrosine-protein kinase FLT3 (Homo sapiens, UniProt P36888); assay: Inhibition of FLT-3 (unknown origin) using poly (Glu, Tyr) 4:1 as substrate after 30 mins by HTRF assay
T1 sequence (P36888 whole entry): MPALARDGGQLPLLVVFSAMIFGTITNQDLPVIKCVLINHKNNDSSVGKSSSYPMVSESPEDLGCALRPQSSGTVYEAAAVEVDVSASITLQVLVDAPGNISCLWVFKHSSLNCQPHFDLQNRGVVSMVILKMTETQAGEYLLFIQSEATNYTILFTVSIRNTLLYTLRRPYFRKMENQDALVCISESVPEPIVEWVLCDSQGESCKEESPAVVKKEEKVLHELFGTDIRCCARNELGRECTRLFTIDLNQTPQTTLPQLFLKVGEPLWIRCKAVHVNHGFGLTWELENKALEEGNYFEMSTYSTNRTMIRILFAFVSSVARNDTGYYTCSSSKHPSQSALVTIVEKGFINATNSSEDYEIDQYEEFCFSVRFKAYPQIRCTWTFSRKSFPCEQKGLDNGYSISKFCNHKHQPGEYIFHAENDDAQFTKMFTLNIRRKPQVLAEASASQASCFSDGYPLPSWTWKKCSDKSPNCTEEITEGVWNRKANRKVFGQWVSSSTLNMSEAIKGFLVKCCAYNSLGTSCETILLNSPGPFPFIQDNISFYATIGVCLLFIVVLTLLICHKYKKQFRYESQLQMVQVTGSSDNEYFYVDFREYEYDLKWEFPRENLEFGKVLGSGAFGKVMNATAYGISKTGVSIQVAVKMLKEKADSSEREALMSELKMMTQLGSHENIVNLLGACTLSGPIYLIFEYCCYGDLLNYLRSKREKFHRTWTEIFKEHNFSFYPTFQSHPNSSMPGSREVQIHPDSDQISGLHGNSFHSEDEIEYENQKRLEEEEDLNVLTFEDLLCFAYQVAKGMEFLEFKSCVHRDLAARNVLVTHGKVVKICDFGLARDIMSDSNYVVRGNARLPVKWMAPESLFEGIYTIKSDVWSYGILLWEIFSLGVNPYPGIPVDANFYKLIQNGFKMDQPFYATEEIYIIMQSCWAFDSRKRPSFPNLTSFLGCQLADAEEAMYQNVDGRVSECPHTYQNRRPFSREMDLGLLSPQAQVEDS

MKN-45 = assay: Potency index, ratio of foretinib IC50 to compound IC50 for human MKN45 cells; format: functional
[7] = Potency index, ratio of foretinib IC50 to compound IC50 for human H460 cells; format: functional
[8] = molecular target: Macrophage-stimulating protein receptor (Homo sapiens, UniProt Q04912); assay: Inhibition of Ron (unknown origin) using poly (Glu, Tyr) 4:1 as substrate after 30 mins by HTRF assay
Outline: as §1

[9] = molecular target: Vascular endothelial growth factor receptor 2 (Homo sapiens, UniProt P35968); assay: Inhibition of VEGFR-2 (unknown origin) using poly (Glu, Tyr) 4:1 as substrate after 30 mins by HTRF assay

Chain of Mast/stem cell growth factor receptor Kit (P10721 whole entry): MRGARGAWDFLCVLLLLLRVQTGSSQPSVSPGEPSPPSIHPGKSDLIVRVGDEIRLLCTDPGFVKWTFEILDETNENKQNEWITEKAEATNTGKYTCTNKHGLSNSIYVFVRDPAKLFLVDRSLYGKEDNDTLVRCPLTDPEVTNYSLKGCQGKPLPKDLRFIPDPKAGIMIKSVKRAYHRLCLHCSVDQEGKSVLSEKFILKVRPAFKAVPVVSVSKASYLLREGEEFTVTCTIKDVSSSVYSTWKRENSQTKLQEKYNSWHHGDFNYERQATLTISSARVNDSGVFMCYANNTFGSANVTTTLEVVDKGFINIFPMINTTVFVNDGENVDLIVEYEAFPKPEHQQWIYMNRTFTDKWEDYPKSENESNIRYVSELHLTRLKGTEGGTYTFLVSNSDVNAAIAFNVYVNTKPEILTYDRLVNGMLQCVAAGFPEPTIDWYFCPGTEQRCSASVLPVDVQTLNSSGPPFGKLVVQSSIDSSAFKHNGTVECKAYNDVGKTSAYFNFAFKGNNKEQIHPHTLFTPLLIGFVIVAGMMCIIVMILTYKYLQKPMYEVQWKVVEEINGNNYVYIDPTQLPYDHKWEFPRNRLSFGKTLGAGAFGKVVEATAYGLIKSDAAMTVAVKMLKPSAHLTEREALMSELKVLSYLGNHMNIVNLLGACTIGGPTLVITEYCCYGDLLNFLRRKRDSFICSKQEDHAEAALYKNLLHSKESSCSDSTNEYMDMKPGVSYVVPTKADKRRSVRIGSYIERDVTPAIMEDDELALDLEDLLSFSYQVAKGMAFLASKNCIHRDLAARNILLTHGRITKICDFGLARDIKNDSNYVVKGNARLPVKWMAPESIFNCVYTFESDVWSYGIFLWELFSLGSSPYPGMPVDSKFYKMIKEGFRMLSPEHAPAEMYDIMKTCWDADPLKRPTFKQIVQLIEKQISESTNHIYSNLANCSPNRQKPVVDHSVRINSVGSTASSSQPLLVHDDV
Chain of Hepatocyte growth factor receptor (P08581 whole entry): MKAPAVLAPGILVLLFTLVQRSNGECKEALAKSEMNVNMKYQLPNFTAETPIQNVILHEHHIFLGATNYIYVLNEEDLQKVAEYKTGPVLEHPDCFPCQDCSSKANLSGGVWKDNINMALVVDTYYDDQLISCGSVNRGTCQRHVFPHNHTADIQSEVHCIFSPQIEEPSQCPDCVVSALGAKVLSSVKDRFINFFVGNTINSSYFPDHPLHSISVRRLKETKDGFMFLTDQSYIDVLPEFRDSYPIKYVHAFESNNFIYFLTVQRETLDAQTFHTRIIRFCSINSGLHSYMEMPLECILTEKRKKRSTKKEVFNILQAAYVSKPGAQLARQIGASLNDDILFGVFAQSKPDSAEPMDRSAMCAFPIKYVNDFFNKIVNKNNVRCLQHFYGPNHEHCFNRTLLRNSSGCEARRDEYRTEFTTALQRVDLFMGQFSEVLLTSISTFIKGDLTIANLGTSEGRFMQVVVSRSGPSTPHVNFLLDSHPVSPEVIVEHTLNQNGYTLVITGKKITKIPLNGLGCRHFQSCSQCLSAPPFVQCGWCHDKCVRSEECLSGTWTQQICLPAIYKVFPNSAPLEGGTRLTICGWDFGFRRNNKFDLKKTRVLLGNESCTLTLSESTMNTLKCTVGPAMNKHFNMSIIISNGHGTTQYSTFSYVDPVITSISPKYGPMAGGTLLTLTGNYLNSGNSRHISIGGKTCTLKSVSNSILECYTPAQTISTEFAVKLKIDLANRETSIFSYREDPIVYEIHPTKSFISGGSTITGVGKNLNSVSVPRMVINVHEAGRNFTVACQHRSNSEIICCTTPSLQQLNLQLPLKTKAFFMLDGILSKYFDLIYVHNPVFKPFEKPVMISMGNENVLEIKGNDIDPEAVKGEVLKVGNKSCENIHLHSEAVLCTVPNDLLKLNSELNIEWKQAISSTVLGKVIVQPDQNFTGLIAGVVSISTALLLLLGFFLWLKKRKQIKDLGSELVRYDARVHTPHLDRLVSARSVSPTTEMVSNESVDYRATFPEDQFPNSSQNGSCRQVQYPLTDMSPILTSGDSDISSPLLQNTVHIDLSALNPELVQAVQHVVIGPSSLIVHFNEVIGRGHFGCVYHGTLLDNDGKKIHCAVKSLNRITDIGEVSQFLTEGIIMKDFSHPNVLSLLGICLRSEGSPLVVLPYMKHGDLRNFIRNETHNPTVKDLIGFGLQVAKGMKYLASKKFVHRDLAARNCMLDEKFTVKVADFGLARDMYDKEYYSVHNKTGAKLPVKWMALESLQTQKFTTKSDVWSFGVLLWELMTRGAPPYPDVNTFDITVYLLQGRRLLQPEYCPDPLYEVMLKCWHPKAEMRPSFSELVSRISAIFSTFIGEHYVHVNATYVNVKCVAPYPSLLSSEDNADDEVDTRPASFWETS
Chain of Epidermal growth factor receptor (P00533 whole entry): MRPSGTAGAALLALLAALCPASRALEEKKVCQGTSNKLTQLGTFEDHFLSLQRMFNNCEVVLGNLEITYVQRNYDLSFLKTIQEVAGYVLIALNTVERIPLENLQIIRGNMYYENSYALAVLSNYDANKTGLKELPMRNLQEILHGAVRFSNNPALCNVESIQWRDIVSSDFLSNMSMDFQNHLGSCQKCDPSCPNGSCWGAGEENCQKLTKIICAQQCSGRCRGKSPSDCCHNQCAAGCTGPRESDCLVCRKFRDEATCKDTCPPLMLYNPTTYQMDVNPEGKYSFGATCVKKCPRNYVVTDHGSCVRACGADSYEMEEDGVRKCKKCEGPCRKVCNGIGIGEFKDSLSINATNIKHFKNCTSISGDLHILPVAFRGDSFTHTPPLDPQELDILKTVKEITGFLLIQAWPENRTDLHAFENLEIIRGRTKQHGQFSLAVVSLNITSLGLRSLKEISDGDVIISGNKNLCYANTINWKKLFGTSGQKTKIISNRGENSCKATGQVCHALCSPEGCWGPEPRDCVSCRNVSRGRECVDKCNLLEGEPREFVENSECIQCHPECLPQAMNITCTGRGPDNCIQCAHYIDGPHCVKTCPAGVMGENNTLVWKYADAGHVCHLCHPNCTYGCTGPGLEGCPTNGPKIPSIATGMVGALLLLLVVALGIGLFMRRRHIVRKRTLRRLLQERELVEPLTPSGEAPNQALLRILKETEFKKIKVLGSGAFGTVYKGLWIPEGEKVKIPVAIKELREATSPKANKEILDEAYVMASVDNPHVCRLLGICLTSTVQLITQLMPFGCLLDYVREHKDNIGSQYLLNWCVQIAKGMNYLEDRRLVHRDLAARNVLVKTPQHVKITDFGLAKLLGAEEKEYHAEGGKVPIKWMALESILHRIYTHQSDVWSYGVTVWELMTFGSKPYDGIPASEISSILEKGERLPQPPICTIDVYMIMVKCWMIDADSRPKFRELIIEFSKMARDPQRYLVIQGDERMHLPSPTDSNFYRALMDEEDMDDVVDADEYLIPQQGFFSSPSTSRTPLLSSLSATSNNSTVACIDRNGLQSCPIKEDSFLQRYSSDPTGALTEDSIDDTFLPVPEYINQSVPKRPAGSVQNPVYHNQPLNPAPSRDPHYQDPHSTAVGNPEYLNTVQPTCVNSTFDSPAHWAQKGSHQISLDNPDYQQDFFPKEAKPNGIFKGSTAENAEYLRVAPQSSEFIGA
Chain of Macrophage-stimulating protein receptor (Q04912 25-304 limits assumed): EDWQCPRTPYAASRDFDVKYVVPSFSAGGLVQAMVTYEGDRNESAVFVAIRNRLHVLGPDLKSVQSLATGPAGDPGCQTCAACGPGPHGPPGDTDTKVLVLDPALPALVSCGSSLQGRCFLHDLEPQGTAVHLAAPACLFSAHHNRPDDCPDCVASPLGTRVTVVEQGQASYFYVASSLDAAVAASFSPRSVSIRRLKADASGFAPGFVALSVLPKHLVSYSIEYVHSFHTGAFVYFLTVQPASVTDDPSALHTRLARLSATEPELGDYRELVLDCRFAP
Chain of Macrophage-stimulating protein receptor (Q04912 310-1400 limits assumed): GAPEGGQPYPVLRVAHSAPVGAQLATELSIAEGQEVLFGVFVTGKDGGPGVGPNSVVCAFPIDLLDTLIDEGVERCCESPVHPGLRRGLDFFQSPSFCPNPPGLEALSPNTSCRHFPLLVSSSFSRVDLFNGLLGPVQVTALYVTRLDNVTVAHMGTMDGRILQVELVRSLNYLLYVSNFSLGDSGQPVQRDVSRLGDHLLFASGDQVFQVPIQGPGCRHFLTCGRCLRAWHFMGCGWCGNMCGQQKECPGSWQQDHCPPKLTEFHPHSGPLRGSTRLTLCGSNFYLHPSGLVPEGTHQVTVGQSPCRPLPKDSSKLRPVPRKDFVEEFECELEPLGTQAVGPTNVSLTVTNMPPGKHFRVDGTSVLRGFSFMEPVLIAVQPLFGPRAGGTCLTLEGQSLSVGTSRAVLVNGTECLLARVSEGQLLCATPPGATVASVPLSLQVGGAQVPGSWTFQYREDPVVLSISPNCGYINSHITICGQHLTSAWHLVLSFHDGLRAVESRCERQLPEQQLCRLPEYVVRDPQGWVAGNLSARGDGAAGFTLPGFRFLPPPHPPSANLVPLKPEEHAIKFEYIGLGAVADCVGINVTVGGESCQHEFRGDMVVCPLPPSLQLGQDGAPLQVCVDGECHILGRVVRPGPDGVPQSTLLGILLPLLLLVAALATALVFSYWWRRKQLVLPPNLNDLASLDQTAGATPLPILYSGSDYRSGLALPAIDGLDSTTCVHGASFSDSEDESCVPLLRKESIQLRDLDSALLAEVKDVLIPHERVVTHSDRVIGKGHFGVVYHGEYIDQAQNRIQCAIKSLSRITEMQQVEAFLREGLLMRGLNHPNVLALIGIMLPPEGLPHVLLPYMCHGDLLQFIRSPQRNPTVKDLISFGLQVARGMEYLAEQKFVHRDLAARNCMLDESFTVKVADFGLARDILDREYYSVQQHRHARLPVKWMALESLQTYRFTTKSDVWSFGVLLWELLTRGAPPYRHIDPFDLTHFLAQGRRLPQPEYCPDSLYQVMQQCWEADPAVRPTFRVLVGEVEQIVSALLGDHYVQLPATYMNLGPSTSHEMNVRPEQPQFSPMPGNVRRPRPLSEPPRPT

SMILES	IC50 (cells [1])	IC50 (A549)	IC50 (cells [2])	IC50 (HT-29)	IC50 [3]	IC50 [4]	IC50 [5]	IC50 [6]	IC50 [8]	IC50 [9]	Ratio IC50 (MKN-45)	Ratio IC50 [7]
COc1cc2c(Oc3ccc(NC(=O)c4c(C)n(-c5ccccc5)c(=O)n4C)cc3F)ccnc2cc1OCCCN1CCOCC1	790 nM	980 nM	320 nM	740 nM								
COc1cc2c(Oc3ccc(NC(=O)c4c(C)n(-c5ccccc5)c(=O)n4C)cc3F)ccnc2cc1OCCCN1CCCC1	1030 nM	1460 nM	510 nM	940 nM								
COc1cc2c(Oc3ccc(NC(=O)c4c(C)n(-c5ccccc5)c(=O)n4C)cc3F)ccnc2cc1OCCCN1CCN(C)CC1	420 nM	600 nM	190 nM	300 nM								
COc1cc2c(Oc3ccc(NC(=O)c4c(C)n(-c5ccc(C)cc5)c(=O)n4C)cc3F)ccnc2cc1OCCCN1CCC(C)CC1	940 nM	1120 nM	430 nM	790 nM								
COc1cc2c(Oc3ccc(NC(=O)c4c(C)n(-c5ccc(C)cc5)c(=O)n4C)cc3F)ccnc2cc1OCCCN1CCN(C)CC1	510 nM	830 nM	360 nM	490 nM								
COc1cc2c(Oc3ccc(NC(=O)c4c(C)n(-c5ccc(F)cc5)c(=O)n4C)cc3F)ccnc2cc1OCCCN1CCC(C)CC1	250 nM	520 nM	84 nM	240 nM								
COc1cc2c(Oc3ccc(NC(=O)c4c(C)n(-c5ccc(F)cc5)c(=O)n4C)cc3F)ccnc2cc1OCCCN1CCN(C)CC1	260 nM	430 nM	67 nM	190 nM								
COc1cc2c(Oc3ccc(NC(=O)c4c(C)n(-c5ccc(Cl)cc5)c(=O)n4C)cc3F)ccnc2cc1OCCCN1CCC(C)CC1	200 nM	420 nM	62 nM	170 nM								
COc1cc2c(Oc3ccc(NC(=O)c4c(C)n(-c5ccc(Br)cc5)c(=O)n4C)cc3F)ccnc2cc1OCCCN1CCN(C)CC1	360 nM	480 nM	120 nM	290 nM								
COc1cc2c(Oc3ccc(NC(=O)c4c(C)n(-c5ccc(F)c(F)c5)c(=O)n4C)cc3F)ccnc2cc1OCCCN1CCOCC1	540 nM	620 nM	170 nM	390 nM								
COc1cc2c(Oc3ccc(NC(=O)c4c(C)n(-c5ccc(F)c(F)c5)c(=O)n4C)cc3F)ccnc2cc1OCCCN1CCC(C)CC1	230 nM	530 nM	95 nM	230 nM								
COc1cc2c(Oc3ccc(NC(=O)c4c(C)n(-c5ccc(F)c(F)c5)c(=O)n4C)cc3F)ccnc2cc1OCCCN1CCN(C)CC1	240 nM	400 nM	86 nM	180 nM								
COc1cc2c(Oc3ccc(NC(=O)c4c(C)n(-c5ccc(F)c(Cl)c5)c(=O)n4C)cc3F)ccnc2cc1OCCCN1CCC(C)CC1	250 nM	430 nM	89 nM	200 nM								
COc1cc2c(Oc3ccc(NC(=O)c4c(C)n(-c5ccc(F)c(Cl)c5)c(=O)n4C)cc3F)ccnc2cc1OCCCN1CCN(C)CC1	210 nM	380 nM	73 nM	140 nM								
COc1cc2c(Oc3ccc(NC(=O)c4c(C)n(-c5ccc(OC(F)(F)F)cc5)c(=O)n4C)cc3F)ccnc2cc1OCCCN1CCN(C)CC1	340 nM	440 nM	120 nM	270 nM								
COc1cc2c(Oc3ccc(NC(=O)c4c(C)n(-c5ccc(C(F)(F)F)cc5)c(=O)n4C)cc3F)ccnc2cc1OCCCN1CCC(C)CC1	410 nM	540 nM	130 nM	360 nM								
COc1cc2c(Oc3ccc(NC(=O)c4c(C)n(-c5cccc(C(F)(F)F)c5)c(=O)n4C)cc3F)ccnc2cc1OCCCN1CCN(C)CC1	570 nM	770 nM	200 nM	430 nM								
COc1cc2c(Oc3ccc(NC(=O)c4c(C)n(-c5ccccc5C(F)(F)F)c(=O)n4C)cc3F)ccnc2cc1OCCCN1CCC(C)CC1	220 nM	450 nM	81 nM	140 nM								
COc1cc2c(Oc3ccc(NC(=O)c4c(C)n(-c5ccccc5C(F)(F)F)c(=O)n4C)cc3F)ccnc2cc1OCCCN1CCN(C)CC1	190 nM	370 nM	69 nM	130 nM								
COc1cc2c(Oc3ccc(NC(=O)c4c(C)n(-c5ccccc5Cl)c(=O)n4C)cc3F)ccnc2cc1OCCCN1CCC(C)CC1	180 nM	320 nM	43 nM	150 nM								
COc1cc2c(Oc3ccc(NC(=O)c4c(C)n(-c5ccccc5Cl)c(=O)n4C)cc3F)ccnc2cc1OCCCN1CCN(C)CC1	130 nM	310 nM	37 nM	120 nM								

Second part, led by results:

IC50 (cells [1])	IC50 (A549)	IC50 (cells [2])	IC50 (HT-29)	IC50 [3]	IC50 [4]	IC50 [5]	IC50 [6]	IC50 [8]	IC50 [9]	SMILES	Ratio IC50 (MKN-45)	Ratio IC50 [7]
360 nM	500 nM	98 nM	260 nM							COc1cc2c(Oc3ccc(NC(=O)c4c(C)n(-c5ccc(C(F)(F)F)cc5)c(=O)n4C)cc3F)ccnc2cc1OCCCN1CCN(C)CC1		
650 nM	790 nM	240 nM	560 nM							COc1cc2c(Oc3ccc(NC(=O)c4c(C)n(-c5ccccc5)c(=O)n4C)cc3F)ccnc2cc1OCCCN1CCCCC1		
590 nM	660 nM	210 nM	360 nM							COc1cc2c(Oc3ccc(NC(=O)c4c(C)n(-c5ccccc5)c(=O)n4C)cc3F)ccnc2cc1OCCCN1CCC(C)CC1		
940 nM	1040 nM	490 nM	790 nM							COc1ccc(-n2c(C)c(C(=O)Nc3ccc(Oc4ccnc5cc(OCCCN6CCC(C)CC6)c(OC)cc45)c(F)c3)n(C)c2=O)cc1		
690 nM	960 nM	440 nM	560 nM							COc1ccc(-n2c(C)c(C(=O)Nc3ccc(Oc4ccnc5cc(OCCCN6CCN(C)CC6)c(OC)cc45)c(F)c3)n(C)c2=O)cc1		
170 nM	360 nM	58 nM	140 nM							COc1cc2c(Oc3ccc(NC(=O)c4c(C)n(-c5ccc(Cl)cc5)c(=O)n4C)cc3F)ccnc2cc1OCCCN1CCN(C)CC1		
550 nM	680 nM	160 nM	280 nM							COc1cc2c(Oc3ccc(NC(=O)c4c(C)n(-c5ccc(Br)cc5)c(=O)n4C)cc3F)ccnc2cc1OCCCN1CCC(C)CC1		
590 nM	620 nM	140 nM	400 nM							COc1cc2c(Oc3ccc(NC(=O)c4c(C)n(-c5ccc(OC(F)(F)F)cc5)c(=O)n4C)cc3F)ccnc2cc1OCCCN1CCC(C)CC1		
580 nM	880 nM	320 nM	520 nM							COc1cc2c(Oc3ccc(NC(=O)c4c(C)n(-c5cccc(C(F)(F)F)c5)c(=O)n4C)cc3F)ccnc2cc1OCCCN1CCC(C)CC1		
100 nM	250 nM	14 nM	86 nM	> 100000 nM	38.2 nM	1.42 nM	134 nM	270 nM	92.6 nM	COc1cc2c(Oc3ccc(NC(=O)c4[nH]c(=O)n(-c5ccccc5Cl)c4C)cc3F)ccnc2cc1OCCCN1CCN(C)CC1	8.6	2.1
